Several values for one entry are separate records, joined by “and”; a condition that tells them apart may be missing. Equal entries are not always repeated.

IC50 data for one compound are collected here from paper PMC6210076 (ACS Omega, 2018).

For the test, the target named is T1, HPA (Helix pomatia, UniProt Q2F1K8).
T1 sequence (Q2F1K8 20-121): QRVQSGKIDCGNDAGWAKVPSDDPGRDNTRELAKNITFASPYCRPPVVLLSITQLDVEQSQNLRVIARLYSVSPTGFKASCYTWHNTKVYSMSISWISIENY
Briefly: Fluorescent microarray competition: Alexa Fluor 647-labeled HPA. The class given is biochemical. The following applies: IC50,microarray (μM); SEM. A digest of the protocol: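 Glycoconjugates spotted in triplicate on NHS-coated glass slides from PBS pH 8.5 with 5% glycerol. Slides held 17−20 h at 70% humidity, then blocked 1 h at 37 °C in ethanolamine/boric acid/Tween 20 buffer pH 8.5. Probing in 16-well masks under slow agitation, then Tween-PBS washes. Scanned at 635 nm excitation. Mean fluorescence fitted against log competitor concentration.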

Turning to `CC(=O)N[C@H]1C(O)O[C@H](CO)[C@H](O)[C@@H]1O` (stereo partly drawn) [GalNAc, N-acetyl-D-galactosamine], the IC50 is 180 µM and 301 µM and 687 µM and 449 µM.
